Data published in ChEMBL document CHEMBL1157613, “Salicylic acid based small molecule inhibitor for the oncogenic Src homology-2 domain containing protein tyrosine phosphatase-2 (SHP2)” (J Med Chem, 2010).
The source made the active and inactive calls. The rule behind the calls is not given here.

What was measured:
[1] = target: T1, Tyrosine-protein phosphatase non-receptor type 22 (Homo sapiens, UniProt Q9Y2R2); assay: Inhibition of Lyp expressed in Escherichia coli assessed as inhibition of p-nitrophenyl phosphate hydrolysis at pH 7 by spectrophotometry
T1 sequence (Q9Y2R2 whole entry): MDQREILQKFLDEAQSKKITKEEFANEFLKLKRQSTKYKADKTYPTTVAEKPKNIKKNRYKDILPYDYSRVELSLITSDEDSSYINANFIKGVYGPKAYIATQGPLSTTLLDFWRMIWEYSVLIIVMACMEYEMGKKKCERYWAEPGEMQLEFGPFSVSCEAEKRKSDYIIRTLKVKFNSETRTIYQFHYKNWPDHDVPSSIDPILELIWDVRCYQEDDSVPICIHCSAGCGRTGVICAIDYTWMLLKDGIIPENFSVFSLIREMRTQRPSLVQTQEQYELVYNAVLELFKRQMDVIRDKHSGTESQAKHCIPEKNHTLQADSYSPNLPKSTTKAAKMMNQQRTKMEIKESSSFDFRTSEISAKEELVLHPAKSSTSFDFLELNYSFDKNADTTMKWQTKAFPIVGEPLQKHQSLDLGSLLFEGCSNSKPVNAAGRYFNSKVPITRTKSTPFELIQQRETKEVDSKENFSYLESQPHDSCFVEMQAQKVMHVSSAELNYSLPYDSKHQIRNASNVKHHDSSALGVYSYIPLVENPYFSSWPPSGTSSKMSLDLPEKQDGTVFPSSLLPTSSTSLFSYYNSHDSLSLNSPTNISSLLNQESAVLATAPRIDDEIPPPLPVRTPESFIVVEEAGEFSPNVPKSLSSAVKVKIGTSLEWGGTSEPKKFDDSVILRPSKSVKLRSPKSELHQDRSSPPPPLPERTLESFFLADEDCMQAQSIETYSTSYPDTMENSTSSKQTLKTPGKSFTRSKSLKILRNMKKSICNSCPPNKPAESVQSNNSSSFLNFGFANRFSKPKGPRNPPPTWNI

[2] = target: T2, Receptor-type tyrosine-protein phosphatase C (Homo sapiens, UniProt P08575); assay: Inhibition of CD45 expressed in Escherichia coli assessed as inhibition of p-nitrophenyl phosphate hydrolysis at pH 7 by spectrophotometry
T2 sequence (P08575 whole entry): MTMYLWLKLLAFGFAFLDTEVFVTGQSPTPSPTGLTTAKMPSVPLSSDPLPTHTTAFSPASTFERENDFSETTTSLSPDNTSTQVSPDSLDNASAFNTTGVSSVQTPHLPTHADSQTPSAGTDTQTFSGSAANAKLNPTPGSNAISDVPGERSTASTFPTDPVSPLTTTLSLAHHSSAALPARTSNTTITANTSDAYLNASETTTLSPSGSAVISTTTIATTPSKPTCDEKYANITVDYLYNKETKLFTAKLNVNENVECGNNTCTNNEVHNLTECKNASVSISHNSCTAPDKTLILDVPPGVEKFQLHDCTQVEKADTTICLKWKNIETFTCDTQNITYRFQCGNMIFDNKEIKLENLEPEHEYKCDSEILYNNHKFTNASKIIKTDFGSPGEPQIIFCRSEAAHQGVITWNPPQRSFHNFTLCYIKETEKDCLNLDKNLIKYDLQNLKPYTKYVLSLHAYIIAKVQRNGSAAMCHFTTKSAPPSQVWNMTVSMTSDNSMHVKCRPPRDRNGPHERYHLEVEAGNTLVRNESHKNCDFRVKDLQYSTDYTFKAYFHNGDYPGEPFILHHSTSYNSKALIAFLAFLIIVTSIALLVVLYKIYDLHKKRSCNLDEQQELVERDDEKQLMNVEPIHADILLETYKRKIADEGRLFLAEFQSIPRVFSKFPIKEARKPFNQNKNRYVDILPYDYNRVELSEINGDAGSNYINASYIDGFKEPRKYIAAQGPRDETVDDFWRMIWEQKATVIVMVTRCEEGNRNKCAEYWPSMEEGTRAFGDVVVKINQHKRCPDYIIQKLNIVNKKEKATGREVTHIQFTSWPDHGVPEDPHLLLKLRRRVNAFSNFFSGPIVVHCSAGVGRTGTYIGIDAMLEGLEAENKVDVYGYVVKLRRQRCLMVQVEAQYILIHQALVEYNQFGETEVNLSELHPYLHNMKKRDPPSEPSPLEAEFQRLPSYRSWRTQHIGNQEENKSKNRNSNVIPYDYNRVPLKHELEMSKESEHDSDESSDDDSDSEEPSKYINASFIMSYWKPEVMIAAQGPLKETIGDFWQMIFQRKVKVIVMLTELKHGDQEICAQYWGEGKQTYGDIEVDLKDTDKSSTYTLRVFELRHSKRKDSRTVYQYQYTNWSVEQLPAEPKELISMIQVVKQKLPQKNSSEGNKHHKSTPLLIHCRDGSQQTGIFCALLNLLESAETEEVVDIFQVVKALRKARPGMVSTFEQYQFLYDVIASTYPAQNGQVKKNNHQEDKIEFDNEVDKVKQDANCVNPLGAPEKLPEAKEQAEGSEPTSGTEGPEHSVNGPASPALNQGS

[3] = target: T3, Tyrosine-protein phosphatase non-receptor type 7 (Homo sapiens, UniProt P35236); assay: Inhibition of HePTP expressed in Escherichia coli assessed as inhibition of p-nitrophenyl phosphate hydrolysis at pH 7 by spectrophotometry
T3 sequence (P35236 whole entry): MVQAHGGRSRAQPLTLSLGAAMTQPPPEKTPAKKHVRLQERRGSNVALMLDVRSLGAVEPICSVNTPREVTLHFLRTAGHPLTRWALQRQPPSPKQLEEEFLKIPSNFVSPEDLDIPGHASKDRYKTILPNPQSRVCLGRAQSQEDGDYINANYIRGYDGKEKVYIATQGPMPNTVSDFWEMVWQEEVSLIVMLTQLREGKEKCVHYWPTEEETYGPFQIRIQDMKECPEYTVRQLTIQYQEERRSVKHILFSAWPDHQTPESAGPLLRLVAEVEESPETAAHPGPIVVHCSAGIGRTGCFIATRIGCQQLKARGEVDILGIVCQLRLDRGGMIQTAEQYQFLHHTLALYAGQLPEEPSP

Mus musculus = species: Mus musculus; assay: Antiproliferative activity against GM-CSF-stimulated C57/BL6 mouse low density BM-MNC expressing SHP2 D61Y mutant assessed as inhibition of hyperproliferation at 10 uM after 16 hrs by [3H]thymidine incorporation assay; type: functional; conditions: C57Bl/6
Outline: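 Marrow low-density mononuclear cells from C57Bl/6 mice (Ficoll), prestimulated 24 h with SCF, G-CSF, Tpo (100 ng/mL), retrovirally transduced 48 h with wild-type SHP2, D61Y or E76K, EGFP-sorted. Starved 4 h in 0.2% BSA; 5 × 10^4 cells cultured 16 h in GM-CSF 0-1 ng/mL ± 10 μM compound, then pulsed with 1.0 μCi [3H]thymidine for 6-8 h; counts per minute; n = 3.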

[4] = target: Receptor-type tyrosine-protein phosphatase alpha (Homo sapiens, UniProt P18433); assay: Inhibition of PTPalpha expressed in Escherichia coli assessed as inhibition of p-nitrophenyl phosphate hydrolysis at pH 7 by spectrophotometry
Sequence of Receptor-type tyrosine-protein phosphatase alpha (P18433 whole entry): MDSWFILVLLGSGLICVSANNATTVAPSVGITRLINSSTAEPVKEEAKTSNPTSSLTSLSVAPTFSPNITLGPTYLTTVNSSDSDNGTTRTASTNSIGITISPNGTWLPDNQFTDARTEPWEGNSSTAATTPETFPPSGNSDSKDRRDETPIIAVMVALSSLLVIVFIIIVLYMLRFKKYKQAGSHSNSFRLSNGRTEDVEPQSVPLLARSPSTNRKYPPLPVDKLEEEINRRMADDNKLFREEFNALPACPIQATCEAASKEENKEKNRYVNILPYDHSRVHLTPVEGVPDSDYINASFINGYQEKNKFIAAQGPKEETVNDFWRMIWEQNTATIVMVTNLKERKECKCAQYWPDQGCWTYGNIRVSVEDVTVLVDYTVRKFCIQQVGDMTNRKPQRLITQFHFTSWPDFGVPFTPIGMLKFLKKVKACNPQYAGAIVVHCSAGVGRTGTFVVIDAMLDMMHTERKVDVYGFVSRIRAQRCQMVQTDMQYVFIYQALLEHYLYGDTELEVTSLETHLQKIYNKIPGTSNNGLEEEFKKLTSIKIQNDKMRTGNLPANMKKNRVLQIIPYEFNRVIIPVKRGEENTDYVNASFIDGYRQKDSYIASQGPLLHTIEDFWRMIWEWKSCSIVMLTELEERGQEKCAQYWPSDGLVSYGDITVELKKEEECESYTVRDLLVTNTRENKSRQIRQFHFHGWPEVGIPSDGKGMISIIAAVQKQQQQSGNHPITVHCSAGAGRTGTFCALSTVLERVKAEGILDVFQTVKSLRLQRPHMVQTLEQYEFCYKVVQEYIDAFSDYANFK

[5] = target: Tyrosine-protein phosphatase non-receptor type 6 (Homo sapiens, UniProt P29350); assay: Inhibition of SHP1 expressed in Escherichia coli assessed as inhibition of p-nitrophenyl phosphate hydrolysis at pH 7 by spectrophotometry
Sequence of Tyrosine-protein phosphatase non-receptor type 6 (P29350 whole entry): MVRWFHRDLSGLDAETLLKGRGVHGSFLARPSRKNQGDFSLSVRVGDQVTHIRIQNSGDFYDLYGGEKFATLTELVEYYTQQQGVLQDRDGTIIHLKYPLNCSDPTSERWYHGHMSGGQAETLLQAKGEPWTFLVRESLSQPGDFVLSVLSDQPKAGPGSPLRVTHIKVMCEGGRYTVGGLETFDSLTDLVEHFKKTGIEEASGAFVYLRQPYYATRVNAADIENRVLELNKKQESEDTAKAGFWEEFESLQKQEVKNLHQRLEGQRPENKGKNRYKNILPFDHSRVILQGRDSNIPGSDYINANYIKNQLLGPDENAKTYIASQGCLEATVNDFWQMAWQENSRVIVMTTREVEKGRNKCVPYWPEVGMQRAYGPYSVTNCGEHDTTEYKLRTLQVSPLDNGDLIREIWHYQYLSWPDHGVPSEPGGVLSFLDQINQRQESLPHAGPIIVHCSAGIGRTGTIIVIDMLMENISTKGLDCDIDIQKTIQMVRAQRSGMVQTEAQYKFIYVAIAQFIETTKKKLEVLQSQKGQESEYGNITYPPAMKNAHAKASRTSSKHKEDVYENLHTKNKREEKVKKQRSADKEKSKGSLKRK

Cn1c(-c2ccccc2)c(-c2cn(CCC(=O)Nc3ccc(-c4ccccc4)cc3)nn2)c2cc(C(=O)O)c(O)cc21
IC50 [1]: 25 µM | IC50 [2]: 30 µM | IC50 [3]: > 50 µM | Activity (Mus musculus): Active | IC50 [4]: > 50 µM | IC50 [5]: 15.7 µM
